Compound activity: PubChem, Broad Institute
These entries were drawn from the full list.
PGC1a acetyl up = raises PGC1a acetylation signal in U2OS cells; 350,000 compounds, 0.21% hits; activation, % at 15.6 µM; AID 651723; U2OS PGC1a acetylation AlphaScreen, overnight;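 active = every replicate reaching activation of at least 50%, whatever the mean replicate activation; inconclusive = replicates that disagree or another doubt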;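 also: hits raise the AlphaScreen acetylation signal above neutral controls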
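System: Flag-PGC1a/GCN5 U2OS cells | Quantity: 7000 cells/well | Times: Overnight compound treatment, 37 °C | Measured by: AlphaScreen proximity luminescence, anti-acetyl-lysine antibody | Dosing: One concentration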
G6PC hep suppr = PGC-1a acetylation activators affecting G6PC expression in hepatocytes; shares compounds with PGC1a acetyl up; primary mouse hepatocytes, G6PC mRNA qPCR, forskolin; G6PC suppression (normalized activity, % of positive control; higher = more suppression), % at 26 µM; 240 tested, under 10 active;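 active = dose curves showing G6PC suppression whose half-maximal dose is at most twice the top valid dose; inconclusive = flat curves with moderate negative activity, or unreliable fits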;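 also: G6PC expression relative to GAPDH housekeeping gene as delta delta Ct; 0% = median of neutral control wells and 100% = median of positive control wells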
PCK1 hep suppr = PGC-1a acetylation activators affecting PCK1 expression in hepatocytes; shares compounds with PGC1a acetyl up; primary mouse hepatocytes, PCK1 mRNA qPCR, forskolin-stimulated; PCK1 expression decrease, unspecified at 26 µM; 230 tested, under 10 active; AID 743465;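 active = compounds lowering PCK1 expression whose fitted half-maximal concentration is at most twice the top tested dose; inconclusive = flat fit with moderate opposite-direction effect, or poor fit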;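 also: values are delta delta Ct of PCK1 relative to GAPDH; higher delta delta Ct means lower PCK1 expression so positive values indicate hits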
PGC1a hep suppr = PGC-1a acetylation activators affecting PGC-1a expression in hepatocytes. primary mouse hepatocytes, PGC-1a mRNA qPCR, forskolin; top dose 26 µM. max activity (PGC-1a expression decrease), %. 240 tested, under 10 active. shares compounds with PGC1a acetyl up;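 active = compound lowering PGC-1a expression with fitted half-maximal concentration at most twice its top tested dose; inconclusive = flat curve with moderate opposite-direction effect, or poor fit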;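 also: 0% = neutral control wells median and 100% = positive control wells median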
* hit, by the source's call; ? = inconclusive; · = no result given; [ ] = another dose, or the depositor's remark.

SMILES | PGC1a acetyl up | G6PC hep suppr | PCK1 hep suppr | PGC1a hep suppr
CCCCC(=O)NCCc1cc2c(OC)ccc(OC)c2[nH]c1=O | -44 | · | · | ·
CC[C@H](C)[C@H](NC(=O)c1ccc(Cl)cc1)C(=O)OCC(=O)c1ccc2c(c1)NC(=O)CO2 | -40 | · | · | ·
O=C1C(Nc2ccccc2)=C/C(=N/S(=O)(=O)c2cccs2)c2ccccc21 | -59 | · | · | ·
Cc1c(C(=O)NCCSCc2c(F)cccc2Cl)cnn1-c1ccc(Cl)cc1 | ? | -15 | -13 | -22
COc1ccc(C(CC(=O)Nc2ccccn2)N2Cc3ccccc3C2=O)cc1 (configuration not stated) | -76 | · | · | ·
N#Cc1ccc(CCc2ccccc2)[nH]c1=O | -43 | · | · | ·
COc1ccc(-c2[nH]ncc2CN(C)C(C)c2ccon2)cc1F (configuration not stated) | -80 | · | · | ·
COc1ccc(OC)c(CNS(=O)(=O)c2cc(-c3cc(C)no3)ccc2OC)c1 | -51 | · | · | ·
COC(=O)CSc1nc(-c2ccccc2)cc(-c2ccco2)c1C#N | 67* | -4 | -9.5 | 51
C[C@@H]1CN([C@@H](C)CO)C(=O)CCCn2nncc2CO[C@@H]1CN(C)C(=O)NC1CCCCC1 | -51 | · | · | ·
COc1ccc(F)cc1CN1CCN(CC(=O)N2CCc3ccccc32)CC1 | -44 | · | · | ·
CC1(Cc2ccc(Cl)cc2)C(=O)Nc2c(Cl)ccc(Cl)c21 (configuration not stated) | 80* | -63 | · | ?
CC1CC1C(=O)OCC(=O)NCc1ccc(Cl)cc1 (configuration not stated) | 55* | · | · | ·
O=C(C1CCC1)N1CCN(S(=O)(=O)c2ccccc2)CC1 | ? | 11 | 1.2 | 118
CC(=O)c1c(N2CCOCC2)nc(=O)n(-c2ccccc2)c1C | -44 | · | · | ·
O=C(Cc1cccc(NC(=O)C2CCCN(C(=O)c3ccccc3)C2)c1)Nc1cccc(C(=O)N2CCOCC2)c1 (configuration not stated) | -41 | · | · | ·
C[C@@H]1CN([C@H](C)CO)C(=O)c2cccc(NC(=O)C3CCCCC3)c2O[C@@H]1CN(C)CC1CCCCC1 | -55 | · | · | ·
O=C(Nc1nc(-c2ccccn2)cs1)c1ccccc1-n1cnnn1 | -43 | · | · | ·
COc1ccc(Nc2nnc(-c3ccc(C(N)=O)cc3)c3ccccc23)cc1 | 89* | 157 | 78 | 111
O=C(O)CCCC(=O)Nc1ccc(Br)cc1C(=O)O | 50* | · | · | ·
N#Cc1cccc(C(c2nnnn2C2CCCC2)N2CCCCCC2)c1 (configuration not stated) | ? | 33 | 231 | 92
O=C(CCCn1c(=O)[nH]c2cc(Cl)ccc2c1=O)NCCC1=CCCCC1 | 73* | 60 | ? | -24
Cc1ccc(NC(=S)NNC(=O)c2nn(C)c(C)c2Cl)cc1 | -42 | · | · | ·
O=C(c1cccc(Cl)c1)N1CCN(c2ccc(N3CCOCC3)nn2)CC1 | -46 | · | · | ·
COc1ccc(Cn2nnnc2CN(Cc2cc3ccc(C)cc3[nH]c2=O)C2CCCC2)cc1 | -42 | · | · | ·
SMILES | PGC1a acetyl up | G6PC hep suppr | PCK1 hep suppr | PGC1a hep suppr
CC(C)(C)n1nnnc1CN(Cc1ccc(F)cc1)Cc1ccco1 | 92* | · | · | ·
C[C@@H]1CN([C@@H](C)CO)C(=O)c2cc(NS(C)(=O)=O)ccc2O[C@@H](C)CCCCO[C@H]1CN(C)C(=O)Nc1ccc(F)cc1 | -48 | · | · | ·
C=C1CCN(c2ccc(C(=O)NCc3ccccc3)cc2[N+](=O)[O-])CC1 | -44 | · | · | ·
COc1ccc(-c2c(-c3cc(OC)cc(OC)c3)n(C)c3ccc(-c4cnc(N)nc4)cc23)cc1 | ? | 998 | 516 | 63
CC(/C=N/NC(=O)c1cc(-c2ccc(Cl)cc2)nc2ccccc12)=C\c1ccco1 | -53 | · | · | ·
c1ccc(C(c2nnnn2Cc2cccs2)N2CCN(C3CCCC3)CC2)cc1 (configuration not stated) | -42 | 27 | 34 | 38
C[C@H]1CN([C@@H](C)CO)S(=O)(=O)c2ccc(C#CCN(C)C)cc2O[C@@H]1CN(C)Cc1ccc2c(c1)OCO2 | ? | 304 | 132 | 45
O=C(C[C@@H]1C=C[C@@H](NC(=O)CN2CCOCC2)[C@H](CO)O1)NC1CCCCC1 | -51 | · | · | ·
O=C(CCN1C(=O)/C(=C/c2ccccc2)SC1=S)NCCCN1CCOCC1 | -56 | · | · | ·
O=C(Cc1ccc(Cl)cc1)c1c[nH]c(C(=O)NCc2cccnc2)c1 | 65* | 127 | 233 | 52
O=C(c1ccc(N2CCCC2=O)cc1)N1CCCCCC1 | -42 | · | · | ·
COc1ccc(C(=C(CC(=O)O)C(=O)OC(C)(C)C)c2cc(OC)c(OC)c(OC)c2)cc1OC | -47 | · | · | ·
O=c1c2cccnc2n(-c2ccccc2)n1Cc1ccc(Cl)cc1 | -101 | · | · | ·
S=c1nc[nH]c2c1cnn2Cc1ccccc1 | -45 | · | · | ·
C[C@@H]1CN([C@H](C)CO)C(=O)c2cc(N(C)C)ccc2O[C@@H](C)CCCCO[C@H]1CN(C)C(=O)Nc1ccccc1 | 67* | -5[23.5 µM] | -7.9[23.5 µM] | 17
CC1=C(C(N)=O)C(c2cccnc2)n2nc(-c3cccc(Cl)c3)nc2N1 (configuration not stated) | 93* | 15 | 30 | 91
Cc1cc(C(=O)NNS(=O)(=O)c2ccc(F)cc2)nn1C(C)(C)C | 456* | · | -0.84 | 10
CCOC(=O)C1=CC[C@@H](c2ccc(F)cc2)N(S(=O)(=O)c2ccc(C)cc2)[C@H]1c1ccccc1 | 90* | · | 34 | 93
COC(=O)c1ccc(NC(=O)c2cccnc2)cc1 | 127* | · | 68 | ?
O=C(CC1CC1)N[C@@H]1CC[C@@H](CCNS(=O)(=O)c2ccc(Cl)cc2)O[C@@H]1CO | -56 | · | · | ·
CCOC(=O)C1CN(S(=O)(=O)c2ccccc2)c2cc(S(=O)(=O)CC)ccc2O1 (configuration not stated) | -50 | · | · | ·
CC(C)c1ccc(NC(=O)CSc2nc3ccsc3c(=O)n2Cc2ccc(C(=O)O)cc2)cc1 | -59 | · | · | ·
CCCNC(=O)N(C)C[C@H]1Oc2cc(C#CC(C)C)ccc2S(=O)(=O)N([C@@H](C)CO)C[C@H]1C | -51 | · | · | ·
NS(=O)(=O)c1cccc(NC(=O)CSc2ccccn2)c1 | -48 | · | · | ·
COc1ccc(CCNc2ccc(C(CC(N)=O)NC(=O)c3cc(C)cc(C)c3)cc2[N+](=O)[O-])cc1 (configuration not stated) | -46 | · | · | ·
CCCS(=O)(=O)Nc1cccc(-c2nc3cccnc3s2)c1 | ? | -45 | -27 | 35
CC1CCc2sc(C(=O)Nc3nnc(SCc4ccc(F)cc4)s3)cc2C1 (configuration not stated) | -94 | · | · | ·
C[C@H]1CN([C@@H](C)CO)C(=O)Cc2cc(NC(=O)Nc3ccccc3)ccc2O[C@@H]1CN(C)Cc1ccccc1 | -50 | · | · | ·
